Reference: ChEMBL document CHEMBL1165950, “Design and synthesis of new potent anticancer pyrazoles with high FLT3 kinase inhibitory selectivity” (Bioorg Med Chem, 2010)

Tests used:
Type in all cases: functional
[1] = system: ACHN; assay: Cytotoxicity against human ACHN cells assessed as cell growth at 10 uM after 48 hrs by sulforhodamine B assay; details: read-out: Activity
Method in brief: (§1)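 NCI-60 five-dose screen. Cells were grown in RPMI 1640 with 5% FBS and 2 mM L-glutamine, plated at 5000–40,000 cells/well and preincubated for 24 h. Time-zero plates were TCA-fixed. DMSO-solubilized drug was added at five concentrations (10-fold or ½-log serial dilutions) for 48 h at 37 °C, 5% CO2. Cells were TCA-fixed, stained with 0.4% SRB and read at 515 nm. Percent growth used time-zero, control and test absorbances.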

[2] = system: CCRF-CEM; assay: Cytotoxicity against human CCRF-CEM cells assessed as cell growth at 10 uM after 48 hrs by sulforhodamine B assay; details: read-out: Activity; method in brief: as §1
[3] = system: SW-620; assay: Growth inhibition of human SW620 cells after 48 hrs by sulforhodamine B assay; details: SW-620, 48 h; for CC50: read-out: LC50 (the source's name)
Method in brief: (§2)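 NCI 60-cell screen, five-dose mode. Cells grown in RPMI 1640 with 5% FBS and 2 mM L-glutamine and plated at 5000-40,000 cells/well according to doubling time. After 24 h preincubation, a Tz plate was TCA-fixed. Five concentrations (10-fold or 1/2 log dilutions) were applied for 48 h at 37 °C. SRB staining read at 515 nm. IC50 taken from [(Ti-Tz)/(C-Tz)]×100 = 50.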

[4] = system: NCI-H460; assay: Cytotoxicity against human NCI-H460 cells assessed as cell growth at 100 nM after 48 hrs by sulforhodamine B assay; details: NCI-H460, 48 h, read-out: Activity
[5] = system: BT-549; assay: Cytotoxicity against human BT549 cells assessed as cell growth at 10 uM after 48 hrs by sulforhodamine B assay; details: BT-549, 48 h, read-out: Activity; method in brief: as §1
[6] = system: HOP-62; assay: Cytotoxicity against human HOP62 cells assessed as cell growth at 1 uM after 48 hrs by sulforhodamine B assay; details: HOP-62, 48 h, read-out: Activity
[7] = system: PC-3; assay: Growth inhibition of human PC3 cells after 48 hrs by sulforhodamine B assay; details: PC-3, 48 h; method in brief: as §2
[8] = system: NCI/ADR-RES; assay: Cytotoxicity against human NCI/ADR-RES cells assessed as cell growth at 0.001 uM after 48 hrs by sulforhodamine B assay; details: read-out: Activity
[9] = system: LOX IMVI; assay: Cytotoxicity against human LOXIMVI cells assessed as cell growth at 0.001 uM after 48 hrs by sulforhodamine B assay; details: read-out: Activity
[10] = system: NCI-H322M; assay: Cytotoxicity against human NCI-H322M cells assessed as cell growth at 10 uM; details: read-out: Activity
Method in brief: (§3)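 NCI-60 screen: cells grown in RPMI 1640 with 5% FBS and 2 mM L-glutamine, plated at 5000–40,000 cells/well according to doubling time, and preincubated 24 h at 37 °C, 5% CO2. The single 10 µM dose (DMSO stock) was added, then incubated 48 h. Cells were TCA-fixed and stained with 0.4% SRB, read at 515 nm, and growth % calculated against time-zero and control plates.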

[11] = system: BT-549; assay: Cytotoxicity against human BT549 cells assessed as cell growth at 10 uM; details: read-out: Activity
Method in brief: (§4)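 Single-dose NCI-60 screen at 10 µM. Cells were grown in RPMI 1640 with 5% FBS and 2 mM L-glutamine, then treated for 48 h at 37 °C. Protein was measured by SRB staining with absorbance at 515 nm. Percentage growth was recorded, and inhibition percentage was calculated as 100 minus growth percentage.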

[12] = system: UACC-62; assay: Growth inhibition of human UACC62 cells after 48 hrs by sulforhodamine B assay; details: UACC-62, 48 h; for CC50: read-out: LC50 (the source's name); method in brief: as §2
[13] = system: M14; assay: Growth inhibition of human M14 cells after 48 hrs by sulforhodamine B assay; details: M14, 48 h; for CC50: read-out: LC50 (the source's name); method in brief: as §2
[14] = system: A498; assay: Cytotoxicity against human A498 cells assessed as cell growth at 10 uM after 48 hrs by sulforhodamine B assay; details: A498, 48 h, read-out: Activity; method in brief: as §1
[15] = system: UACC-257; assay: Cytotoxicity against human UACC257 cells assessed as cell growth at 1 uM after 48 hrs by sulforhodamine B assay; details: UACC-257, 48 h, read-out: Activity
[16] = system: DU-145; assay: Cytotoxicity against human DU145 cells assessed as cell growth at 10 uM; details: read-out: Activity; method in brief: as §4
[17] = system: NCI-H460; assay: Cytotoxicity against human NCI-H460 cells assessed as cell growth at 0.01 uM after 48 hrs by sulforhodamine B assay; details: NCI-H460, 48 h, read-out: Activity
[18] = system: SNB-75; assay: Cytotoxicity against human SNB75 cells assessed as cell growth at 100 nM after 48 hrs by sulforhodamine B assay; details: SNB-75, 48 h, read-out: Activity
[19] = system: SR; assay: Cytotoxicity against human SR cells assessed as cell growth at 10 uM; details: read-out: Activity; method in brief: as §3
[20] = system: Malme-3M; assay: Cytotoxicity against human MALME-3M cells assessed as cell growth at 10 uM; details: read-out: Activity; method in brief: as §3
[21] = system: OVCAR-8; assay: Cytotoxicity against human OVCAR8 cells assessed as cell growth at 10 uM after 48 hrs by sulforhodamine B assay; details: OVCAR-8, 48 h, read-out: Activity
[22] = system: HCT-15; assay: Cytotoxicity against human HCT15 cells assessed as cell growth at 10 uM after 48 hrs by sulforhodamine B assay; details: HCT-15, 48 h, read-out: Activity
[23] = system: M14; assay: Cytotoxicity against human M14 cells assessed as cell growth at 100 nM after 48 hrs by sulforhodamine B assay; details: M14, 48 h, read-out: Activity
[24] = system: LOX IMVI; assay: Cytotoxicity against human LOXIMVI cells assessed as cell growth at 1 uM after 48 hrs by sulforhodamine B assay; details: read-out: Activity
[25] = system: OVCAR-8; assay: Cytotoxicity against human OVCAR8 cells assessed as cell growth at 0.01 uM after 48 hrs by sulforhodamine B assay; details: OVCAR-8, 48 h, read-out: Activity
[26] = system: NCI-H522; assay: Cytotoxicity against human NCI-H522 cells assessed as cell growth at 0.001 uM after 48 hrs by sulforhodamine B assay; details: NCI-H522, 48 h, read-out: Activity
[27] = system: NCI-H460; assay: Cytotoxicity against human NCI-H460 cells assessed as cell growth at 10 uM after 48 hrs by sulforhodamine B assay; details: NCI-H460, 48 h, read-out: Activity
[28] = Growth inhibition of human […] cells after 48 hrs by sulforhodamine B assay; details: for CC50: read-out: LC50 (the source's name); method in brief: as §2
[29] = system: CCRF-CEM; assay: Cytotoxicity against human CCRF-CEM cells assessed as cell growth at 1 uM after 48 hrs by sulforhodamine B assay; details: read-out: Activity; method in brief: as §1
[30] = system: CAKI-1; assay: Cytotoxicity against human Caki1 cells assessed as cell growth at 0.01 uM after 48 hrs by sulforhodamine B assay; details: CAKI-1, 48 h, read-out: Activity
[31] = system: SW-620; assay: Cytotoxicity against human SW620 cells assessed as cell growth at 0.01 uM after 48 hrs by sulforhodamine B assay; details: SW-620, 48 h, read-out: Activity
[32] = system: A498; assay: Cytotoxicity against human A498 cells assessed as cell growth at 0.01 uM after 48 hrs by sulforhodamine B assay; details: A498, 48 h, read-out: Activity; method in brief: as §1
[33] = Cytotoxicity against human Hs 578T cells assessed as cell growth at 10 uM; details: read-out: Activity; method in brief: as §4

## COc1cc(C)cc(-c2c(-c3ccnc(-c4ccc(C(C)=O)cc4)c3)cnn2CC#N)c1
[1]
  growth at 10 µM: 24%
[2]
  growth at 10 µM: 14%
[3]
  GI50: 2.27 µM
  TGI: > 100 µM
  CC50: > 100 µM
[4]
  growth at 0.1 µM: 87%
[5]
  growth at 10 µM: 24%
[6]
  growth at 1 µM: 19%
[7]
  GI50: 3.59 µM
  LC50 (concentration giving 50% net cell kill): > 100 µM
  TGI: > 100 µM
[8]
  growth at 0.001 µM: 95%
[9]
  growth at 0.001 µM: 101%
[10]
  growth at 10 µM: 104%
[11]
  growth at 10 µM: 60%
[12]
  GI50: 4.05 µM
  TGI: > 100 µM
  CC50: > 100 µM
[13]
  GI50: 1.97 µM
  CC50: > 100 µM
[14]
  growth at 10 µM: 27%
[15]
  growth at 1 µM: 38%
[16]
  growth at 10 µM: 103%
[17]
  growth at 0.01 µM: 98%
[18]
  growth at 0.1 µM: 76%
[19]
  growth at 10 µM: 25%
[20]
  growth at 10 µM: 103%
[21]
  growth at 10 µM: 10%
[22]
  growth at 10 µM: 12%
[23]
  growth at 0.1 µM: 79%
[24]
  growth at 1 µM: 19%
[25]
  growth at 0.01 µM: 83%
[26]
  growth at 0.001 µM: 86%
[27]
  growth at 10 µM: 2%
[28]
  GI50: 2.59 µM
  TGI: 9.02 µM
  CC50: > 100 µM
[29]
  growth at 1 µM: 12%
[30]
  growth at 0.01 µM: 97%
[31]
  growth at 0.01 µM: 88%
[32]
  growth at 0.01 µM: 77%
[33]
  growth at 10 µM: 88.5%

## Cc1cc(O)cc(-c2nn(CC#N)cc2-c2ccnc(-c3ccc(N(C)C)cc3)c2)c1
[1]
  growth at 10 µM: -30%
[2]
  growth at 10 µM: 7%
[3]
  GI50: 2.83 µM
  TGI: 17.5 µM
  CC50: > 100 µM
[4]
  growth at 0.1 µM: 90%
[5]
  growth at 10 µM: -43%
[6]
  growth at 1 µM: 13%
[7]
  GI50: 3.77 µM
  LC50 (concentration giving 50% net cell kill): > 100 µM
  TGI: 47.2 µM
[8]
  growth at 0.001 µM: 97%
[9]
  growth at 0.001 µM: 103%
[10]
  growth at 10 µM: 94.1%
[11]
  growth at 10 µM: 31.8%
[12]
  GI50: 3.05 µM
  TGI: 14 µM
  CC50: 72.1 µM
[13]
  GI50: 1.83 µM
  TGI: 4.76 µM
  CC50: 20.4 µM
[14]
  growth at 10 µM: -33%
[15]
  growth at 1 µM: 31%
[16]
  growth at 10 µM: 80.3%
[17]
  growth at 0.01 µM: 102%
[18]
  growth at 0.1 µM: 77%
[19]
  growth at 10 µM: 20.5%
[20]
  growth at 10 µM: 75%
[21]
  growth at 10 µM: -5%
[22]
  growth at 10 µM: -39%
[23]
  growth at 0.1 µM: 82%
[24]
  growth at 1 µM: 29%
[25]
  growth at 0.01 µM: 97%
[26]
  growth at 0.001 µM: 87%
[27]
  growth at 10 µM: -59%
[28]
  GI50: 3.71 µM
  TGI: 22.2 µM
  CC50: > 100 µM
[29]
  growth at 1 µM: 13%
[30]
  growth at 0.01 µM: 102%
[31]
  growth at 0.01 µM: 90%
[32]
  growth at 0.01 µM: 80%
[33]
  growth at 10 µM: 47.7%
